Assay results pooled from the literature.
Each line is one published result; the experiments were not run side by side.
Organism: Pseudomonas aeruginosa
Read-out: microbial growth

The MIC of `CCCCCCC/C=C/C(=O)N1C(=O)/C(=C(/C)O)C(=O)C1Cc1ccc(OC(C)(C)C)cc1` (centres unmarked) is reported as greater than 200 µg/mL (PA01).
With `Cc1cc(C(=O)Nc2ccc(C(=O)N[C@@H](CC(N)=O)C(=O)Nc3ccc(C(=O)Nc4ccc(C(=O)Nc5ccc(C(=O)O)cc5)c(O)c4OC(C)C)cc3)cc2)ccc1C#N` the MIC was 4 µg/mL (PA14).
`O=C(CCc1cc(O)c(O)c(O)c1)NCCCCCCCC[P+](c1ccccc1)(c1ccccc1)c1ccccc1.[Br-]` gave an MIC of greater than 32 µg/mL (broth dilution; ATCC27853; 18 h).
The MIC of `CC(C)Oc1c(NC(=O)c2ccc(NC(=O)[C@H](CC(N)=O)NC(=O)c3ccc(NC(=O)c4ccc(N)cc4)cc3)cc2)ccc(C(=O)Nc2ccc(C(=O)O)cc2)c1O` is reported as greater than 64 µg/mL (PA14).
The MIC of `CN(C)[C@@H]1C(O)=C(C(N)=O)C(=O)[C@@]2(O)C(O)=C3C(=O)c4c(O)cccc4[C@@](C)(O)[C@H]3C[C@@H]12` is reported as 8 µg/mL (ATCC27853).
`COc1cc(Cc2cnc(N)nc2N)cc(OC)c1OC` has an MIC of 8 µg/mL (broth dilution; 24 h).
`CC1(C)SC2C(NC(=O)C(NC(=O)C3=C(O)C(Cc4ccccc4)NC3=O)c3ccccc3)C(=O)N2C1C(=O)O` (centres unmarked) gave an MIC of 6.25 µg/mL.
With `Cc1ccc(C)n1-c1ccc(-c2nnc(-c3ccc(N(C)C)cc3)[nH]2)cc1` the MIC was 250 µg/mL (broth dilution; ATCC10145; 18 h).
The MIC of `CN(C)[C@@H]1C(O)=C(C(N)=O)C(=O)[C@@]2(O)C(O)=C3C(=O)c4c(cc5ccc(CN6CCCC6)cc5c4O)C[C@H]3C[C@@H]12` is reported as 32 µg/mL (broth dilution; ATCC27853).
`CCCCCCCCCCCC(=O)Oc1c(C)c(O)c(C(=O)/C=C/c2ccccc2)c(OC)c1C` has an MIC of 5000 µg/mL (broth dilution; ATCC27853).
`COc1ncc(O)c2c1C[C@H]1C[C@H]3[C@H](N(C)C)C(O)=C(C(N)=O)C(=O)[C@@]3(O)C(O)=C1C2=O.Cl.Cl` has an MIC of greater than 32 µg/mL (broth dilution; ATCC27853).
With `Clc1ccccc1NCc1ccc(Oc2ccccn2)cc1` the MIC was greater than 25 µg/mL.
`O=C(Cc1ccc(O)c(O)c1)NCCCCCCCC[P+](c1ccccc1)(c1ccccc1)c1ccccc1.[Br-]` gave an MIC of greater than 32 µg/mL (broth dilution; ATCC27853; 18 h).
With `Cc1cc(C#N)ccc1C(=O)Nc1ccc(C(=O)N[C@@H](CC(N)=O)C(=O)Nc2ccc(C(=O)Nc3ccc(C(=O)Nc4ccc(C(=O)O)cc4)c(O)c3OC(C)C)cc2)cc1` the MIC was 8 µg/mL (PA14).
The MIC of `COc1c2c(c(O)c3cc(CN(C)C)ccc13)C(=O)C1=C(O)[C@]3(O)C(=O)C(C(N)=O)=C(O)[C@@H](N(C)C)[C@@H]3C[C@@H]1C2` is reported as 16 µg/mL (broth dilution; ATCC27853).
`CC(=O)Nc1ccc(C(=O)Nc2ccc(C(=O)N[C@@H](CC(N)=O)C(=O)Nc3ccc(C(=O)Nc4ccc(C(=O)Nc5ccc(C(=O)O)cc5)c(O)c4OC(C)C)cc3)cc2)cc1` has an MIC of greater than 64 µg/mL (PA14).
The MIC of `O=c1cc(-c2ccccc2)oc2cc(O)cc(O)c12` is reported as 128 µg/mL (broth dilution; PAO1).
`CCCCCCC/C=C/C(=O)N1C(=O)/C(=C(\O)c2ccc(F)cc2)C(=O)C1CC(C)C` (centres unmarked) has an MIC of greater than 200 µg/mL (PA01).
For `NC[C@H]1O[C@H](O[C@H]2[C@H](O)[C@@H](O[C@H]3O[C@H](CO)[C@@H](O)[C@H](N)[C@H]3O)[C@H](N)C[C@@H]2N)[C@H](N)C[C@@H]1O`, the MIC was 26.7 µM (broth dilution; CMCC10104).
`Cc1ccc(C)n1-c1ccc(-c2nnc(-c3ccccc3[N+](=O)[O-])[nH]2)cc1` has an MIC of 250 µg/mL (broth dilution; ATCC10145; 18 h).
`C/C(=C\c1ccc(C#N)cc1)C(=O)Nc1ccc(C(=O)N[C@@H](CC(N)=O)C(=O)Nc2ccc(C(=O)Nc3ccc(C(=O)Nc4ccc(C(=O)O)cc4)c(O)c3OC(C)C)cc2)cc1` has an MIC of 1 µg/mL (PA14).
`CN(C)[C@@H]1C(O)=C(C(N)=O)C(=O)[C@@]2(O)C(O)=C3C(=O)c4c(O)cnc(Cl)c4C[C@H]3C[C@@H]12.Cl` gave an MIC of greater than 32 µg/mL (broth dilution; ATCC27853).
`CC(C)(C)OCC1NC(=O)C(C(=O)NC(C(=O)NC2C(=O)N3C2SC(C)(C)C3C(=O)O)c2ccccc2)=C1O` (centres unmarked) has an MIC of 12.5 µg/mL.
`C[C@H]1[C@H](NC(=O)/C(=N\OC(C)(C)C(=O)O)c2csc(N)n2)C(=O)N1S(=O)(=O)O` gave an MIC of 4 µg/mL (agar dilution; PAO1).
`COc1c(C)c(OC(=O)c2ccccc2)c(C)c(O)c1C(=O)/C=C/c1ccccc1` has an MIC of 5000 µg/mL (broth dilution; ATCC27853).
For `CN(C)CC(C)(C)CNc1nc(Cl)c2c(c1O)C(=O)C1=C(O)[C@]3(O)C(=O)C(C(N)=O)=C(O)[C@@H](N(C)C)[C@@H]3C[C@@H]1C2.Cl`, the MIC was 32 µg/mL (broth dilution; ATCC27853).
For `CCCCCCC/C=C/C(=O)N1C(=O)/C(=C(/C)O)C(=O)C1Cc1ccc(O)cc1` (centres unmarked), the MIC was greater than 200 µg/mL (PA01).
`Cc1ccc(NCc2ccc(Oc3ccccn3)cc2)cc1` has an MIC of greater than 50 µg/mL.
`CN(C)[C@@H]1C(O)=C(C(N)=O)C(=O)[C@@]2(O)C(O)=C3C(=O)c4c(cc5ccc(CN6CCCCC6)cc5c4O)C[C@H]3C[C@@H]12` gave an MIC of 32 µg/mL (broth dilution; ATCC27853).
For `O=c1c(O)c(-c2ccc(O)c(O)c2)oc2cc(O)cc(O)c12`, the MIC was 256 µg/mL (broth dilution; PAO1).
For `COc1c(C)c(OCc2ccccc2)c(C)c(O)c1C(=O)/C=C/c1ccccc1`, the MIC was 5000 µg/mL (broth dilution; ATCC27853).
With `CN(C)[C@@H]1C(O)=C(C(N)=O)C(=O)[C@@]2(O)C(O)=C3C(=O)c4c(O)c(-c5ccccc5)nc(Cl)c4C[C@H]3C[C@@H]12.Cl` the MIC was greater than 32 µg/mL (broth dilution; ATCC27853).
For `CC(C)Oc1c(NC(=O)c2ccc(NC(=O)[C@H](CC(N)=O)NC(=O)c3ccc(NC(=O)c4ccc(C#N)nc4)cc3)cc2)ccc(C(=O)Nc2ccc(C(=O)O)cc2)c1O`, the MIC was greater than 64 µg/mL (PA14).
The MIC of `Cc1ccc2nc(-c3ccc([N+](=O)[O-])cc3)n(Cc3ccc(Cl)cc3)c2c1` is reported as 256 µg/mL (broth dilution; ATCC27853).
`CC(C)Oc1c(NC(=O)c2ccc(NC(=O)[C@H](CC(N)=O)NC(=O)c3ccc(NC(=O)C(C)Sc4ccc(C#N)cc4)cc3)cc2)ccc(C(=O)Nc2ccc(C(=O)O)cc2)c1O` (some centres unmarked) gave an MIC of greater than 64 µg/mL (PA14).
The MIC of `O=C(Nc1ccc(S(=O)(=O)c2nccs2)cc1)c1cc(N=Nc2nccs2)ccc1O` is reported as 100 µg/mL (broth dilution).
`O=C(O)c1cn(C2CC2)c2cc(N3CCNCC3)c(F)cc2c1=O` has an MIC of 16 µg/mL (broth dilution; ATCC27853).
With `CN(C)c1nc(NC(=O)CNC(C)(C)C)c(O)c2c1C[C@H]1C[C@H]3[C@H](N(C)C)C(O)=C(C(N)=O)C(=O)[C@@]3(O)C(O)=C1C2=O.Cl` the MIC was greater than 32 µg/mL (broth dilution; ATCC27853).
The MIC of `CCCCCCC#Cc1cncc(-c2nnc(SCc3ccc(Cl)c(F)c3)n2C)c1` is reported as no less than 20 µg/mL.
The MIC of `CC1=NN(CNC(=O)c2ccccc2)C(=O)C1=NNn1c(-c2ccccc2)nc2ccccc2c1=O` is reported as 51.9 µM (broth dilution; 24 h).
For `C[C@H]1COc2c(N3CCN(C)CC3)c(F)cc3c(=O)c(C(=O)O)cn1c23`, the MIC was 138 µM (broth dilution; CMCC10104).
With `Fc1ccccc1NCc1ccc(Oc2ccccn2)cc1` the MIC was greater than 25 µg/mL.
With `O=C(CCCCCCCC[P+](c1ccccc1)(c1ccccc1)c1ccccc1)Nc1ccc(O)c(O)c1.[Br-]` the MIC was greater than 32 µg/mL (broth dilution; ATCC27853; 18 h).
For `Cc1ccc2nc(-c3ccc(Cl)cc3)n(Cc3ccccc3)c2c1`, the MIC was 64 µg/mL (broth dilution; ATCC27853).
With `CC1(C)SC2C(NC(=O)C(NC(=O)C3=C(O)C(Cc4ccc(F)cc4)NC3=O)c3ccccc3)C(=O)N2C1C(=O)O` (centres unmarked) the MIC was 25 µg/mL.
`Cc1ccc(C)n1-c1ccc(-c2nnco2)cc1` has an MIC of 4 µg/mL (broth dilution; ATCC10145; 18 h).
With `NC1CCCCc2c1[nH]c1ccc(Br)cc21` (centres unmarked) the MIC was 128 µg/mL (broth dilution; PAO1; 18 h).
`CC(C)Oc1c(NC(=O)c2ccc(NC(=O)[C@H](CC(N)=O)NC(=O)c3ccc(NC(=O)c4ccccc4[N+](=O)[O-])cc3)cc2)ccc(C(=O)Nc2ccc(C(=O)O)cc2)c1O` has an MIC of greater than 64 µg/mL (PA14).
For `CC1=NN(CNc2c(O)c(S(=O)(=O)O)cc3ccccc23)C(=O)C1=NNn1c(-c2ccccc2)nc2ccccc2c1=O`, the MIC was 41.8 µM (broth dilution; 24 h).
`CO[C@H]1/C=C/O[C@@]2(C)Oc3c(C)c(O)c4c(O)c(c(/C=N/N5CCN(C)CC5)c(O)c4c3C2=O)NC(=O)/C(C)=C\C=C\[C@H](C)[C@H](O)[C@@H](C)[C@@H](O)[C@@H](C)[C@H](OC(C)=O)[C@@H]1C` gave an MIC of 16 µg/mL (ATCC27853).
